Measurements from ChEMBL document CHEMBL1955830, “Substituted azaquinazolinones as modulators of GHSr-1a for the treatment of type II diabetes and obesity” (Bioorg Med Chem Lett, 2012).

Experiments:
[1] = target: Growth hormone secretagogue receptor type 1 (Homo sapiens, UniProt Q92847); experiment: Displacement of [125I]-Ghrelin from human GHSR membranes overexpressing GSH-R1a by scintillation counting
Summary of the method: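 Binding affinity (Ki) at GHS-R1a was measured by 125I-ghrelin displacement using commercial human GHS-R1a membranes.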

[2] = Antagonist activity at mouse GSH-R1a receptor expressed in HEK293 cells assessed as inhibition of ghrelin-induced calcium mobilization after 5 mins by FLIPR assay; assay type: functional, cell-based; details: HEK293, 5 min
Summary of the method: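 Functional antagonism was measured as IC50 in a FLIPR Ca2+ mobilisation assay.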

[3] = AUC in Sprague-Dawley rat at 1 mg/kg, iv; assay type: ADME, organism-based; design: dose 1 mg/kg, route intravenous; details: plasma
Summary of the method: (§1)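 Male Sprague-Dawley rats were dosed with compound formulated in 20% trappsol in water for injection as the vehicle.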

[4] = AUC in Sprague-Dawley rat at 3 mg/kg, po; assay type: ADME, organism-based; design: dose 3 mg/kg, route oral; details: plasma; summary of the method: as §1
[5] = Half life in Sprague-Dawley rat at 1 mg/kg, iv; assay type: ADME, organism-based; design: dose 1 mg/kg, route intravenous; details: in vivo; summary of the method: as §1
[6] = system: Rattus norvegicus; experiment: Clearance in Sprague-Dawley rat at 1 mg/kg, iv; assay type: ADME, organism-based; design: dose 1 mg/kg, route intravenous; details: in vivo; summary of the method: as §1
[7] = Volume of distribution at steady state in Sprague-Dawley rat at 1 mg/kg, iv; assay type: ADME, organism-based; design: dose 1 mg/kg, route intravenous; details: in vivo, read-out: Vdss; summary of the method: as §1
[8] = Oral bioavailability in Sprague-Dawley rat at 1 mg/kg; assay type: ADME, organism-based; details: in vivo, 3 mg/kg, in the assay text read “3 mg/kg” for “1 mg/kg”; summary of the method: as §1
[9] = target: Voltage-gated inwardly rectifying potassium channel KCNH2 (Homo sapiens, UniProt Q12809); experiment: Inhibition of human Erg by patch clamp assay; details: for pIC50: human
[10] = target: hERG (KCNH2) (Homo sapiens, UniProt Q12809); experiment: in vitro
[11] = target: 5-hydroxytryptamine receptor 2B (Homo sapiens) (UniProt P41595); experiment: Inhibition of 5-HT2B at 10 uM
[12] = target: T1, Muscarinic acetylcholine receptor M1 (Homo sapiens) (UniProt P11229); experiment: Inhibition of muscarinic M1 receptor at 10 uM
T1 sequence (whole entry): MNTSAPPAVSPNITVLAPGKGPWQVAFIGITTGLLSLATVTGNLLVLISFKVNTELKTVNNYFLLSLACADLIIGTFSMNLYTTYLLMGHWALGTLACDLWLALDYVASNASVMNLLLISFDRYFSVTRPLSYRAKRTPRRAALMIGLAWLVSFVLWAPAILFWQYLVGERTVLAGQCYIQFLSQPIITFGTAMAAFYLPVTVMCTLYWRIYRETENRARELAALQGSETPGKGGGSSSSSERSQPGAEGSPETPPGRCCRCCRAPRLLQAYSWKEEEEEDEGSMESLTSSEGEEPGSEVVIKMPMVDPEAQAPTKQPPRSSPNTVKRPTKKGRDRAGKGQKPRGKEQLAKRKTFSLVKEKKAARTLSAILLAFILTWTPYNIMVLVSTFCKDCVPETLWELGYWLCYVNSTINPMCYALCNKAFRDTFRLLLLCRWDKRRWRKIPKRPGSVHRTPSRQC

[13] = target: T2, Muscarinic acetylcholine receptor M2 (Homo sapiens) (UniProt P08172); experiment: Inhibition of muscarinic M2 receptor at 10 uM
T2 sequence (whole entry): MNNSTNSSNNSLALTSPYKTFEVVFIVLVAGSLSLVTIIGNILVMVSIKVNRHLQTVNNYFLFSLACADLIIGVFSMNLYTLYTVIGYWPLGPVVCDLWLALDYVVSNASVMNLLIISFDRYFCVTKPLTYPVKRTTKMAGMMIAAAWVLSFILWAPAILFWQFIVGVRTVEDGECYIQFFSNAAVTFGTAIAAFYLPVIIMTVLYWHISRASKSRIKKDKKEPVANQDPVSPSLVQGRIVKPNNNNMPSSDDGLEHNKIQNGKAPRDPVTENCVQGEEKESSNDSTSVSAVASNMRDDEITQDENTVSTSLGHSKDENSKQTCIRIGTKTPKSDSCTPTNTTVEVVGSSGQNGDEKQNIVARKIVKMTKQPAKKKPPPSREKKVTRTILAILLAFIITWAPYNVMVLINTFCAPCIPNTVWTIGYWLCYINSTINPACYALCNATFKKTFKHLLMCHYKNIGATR

Chain of Voltage-gated inwardly rectifying potassium channel KCNH2 (Q12809 whole entry): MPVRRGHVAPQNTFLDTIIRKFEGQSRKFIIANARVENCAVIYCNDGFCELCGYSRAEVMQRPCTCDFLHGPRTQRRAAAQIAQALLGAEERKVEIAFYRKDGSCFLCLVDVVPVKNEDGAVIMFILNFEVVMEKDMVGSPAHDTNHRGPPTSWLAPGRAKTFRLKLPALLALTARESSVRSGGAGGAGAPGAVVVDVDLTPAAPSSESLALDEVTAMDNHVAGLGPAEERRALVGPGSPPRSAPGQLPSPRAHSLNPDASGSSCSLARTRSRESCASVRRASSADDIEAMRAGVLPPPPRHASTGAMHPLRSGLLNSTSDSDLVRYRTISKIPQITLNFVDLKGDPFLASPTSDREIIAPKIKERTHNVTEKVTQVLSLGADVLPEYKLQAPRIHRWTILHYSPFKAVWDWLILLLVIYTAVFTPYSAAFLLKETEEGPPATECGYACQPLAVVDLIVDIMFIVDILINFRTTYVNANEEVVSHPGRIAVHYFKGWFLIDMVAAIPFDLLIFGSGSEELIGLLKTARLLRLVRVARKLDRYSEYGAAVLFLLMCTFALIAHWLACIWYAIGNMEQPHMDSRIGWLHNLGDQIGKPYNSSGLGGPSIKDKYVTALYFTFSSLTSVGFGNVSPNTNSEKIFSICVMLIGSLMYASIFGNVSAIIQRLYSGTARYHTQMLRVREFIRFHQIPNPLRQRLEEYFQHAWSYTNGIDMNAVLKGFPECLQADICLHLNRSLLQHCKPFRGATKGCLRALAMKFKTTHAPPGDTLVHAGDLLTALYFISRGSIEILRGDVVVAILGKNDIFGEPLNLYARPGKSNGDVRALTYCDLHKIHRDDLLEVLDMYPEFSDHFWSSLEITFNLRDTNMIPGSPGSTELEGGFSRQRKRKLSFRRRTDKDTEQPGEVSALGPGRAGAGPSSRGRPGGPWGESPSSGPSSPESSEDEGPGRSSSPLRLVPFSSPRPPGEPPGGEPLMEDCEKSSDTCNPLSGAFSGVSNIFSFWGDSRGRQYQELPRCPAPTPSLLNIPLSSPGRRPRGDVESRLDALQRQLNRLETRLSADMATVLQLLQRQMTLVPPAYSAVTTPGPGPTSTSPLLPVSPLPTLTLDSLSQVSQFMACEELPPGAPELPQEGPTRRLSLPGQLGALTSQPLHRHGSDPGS
Chain of Growth hormone secretagogue receptor type 1 (Q92847 whole entry): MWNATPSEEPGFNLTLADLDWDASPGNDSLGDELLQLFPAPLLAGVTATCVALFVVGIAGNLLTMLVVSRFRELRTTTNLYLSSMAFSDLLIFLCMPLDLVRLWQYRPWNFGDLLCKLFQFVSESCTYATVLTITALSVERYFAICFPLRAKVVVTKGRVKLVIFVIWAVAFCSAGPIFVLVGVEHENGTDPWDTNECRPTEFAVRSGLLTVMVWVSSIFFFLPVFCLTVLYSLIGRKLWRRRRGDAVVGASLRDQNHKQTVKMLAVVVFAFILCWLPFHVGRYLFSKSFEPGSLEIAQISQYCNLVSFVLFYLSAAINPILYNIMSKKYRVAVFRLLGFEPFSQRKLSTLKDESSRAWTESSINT
Chain of 5-hydroxytryptamine receptor 2B (Homo sapiens) (P41595 whole entry): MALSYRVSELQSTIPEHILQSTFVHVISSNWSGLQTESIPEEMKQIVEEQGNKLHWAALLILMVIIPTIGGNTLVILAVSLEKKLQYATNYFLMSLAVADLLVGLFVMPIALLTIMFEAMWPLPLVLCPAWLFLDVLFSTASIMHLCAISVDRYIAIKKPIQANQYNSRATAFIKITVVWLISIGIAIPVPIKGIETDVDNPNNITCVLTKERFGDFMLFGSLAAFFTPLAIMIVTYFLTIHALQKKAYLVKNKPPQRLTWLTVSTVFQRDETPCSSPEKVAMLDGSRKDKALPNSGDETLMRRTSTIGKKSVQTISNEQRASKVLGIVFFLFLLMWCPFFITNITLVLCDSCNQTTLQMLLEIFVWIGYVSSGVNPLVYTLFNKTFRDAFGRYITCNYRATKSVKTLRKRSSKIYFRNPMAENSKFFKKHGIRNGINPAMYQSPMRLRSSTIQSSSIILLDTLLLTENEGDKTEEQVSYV
Chain of hERG (KCNH2) (Q12809 whole entry): as the sequence (Q12809 whole entry) above

Ki [1] [nM]	IC50 [2] [nM]	Structure (SMILES)	other results
1.7	131	Cc1nc2ncc(Oc3ccc(-c4ccccc4)cc3)cc2c(=O)n1C[C@H]1CCCN(C(C)C)C1	–
0.2	2	Cc1nc2ccc(Oc3ccc(Cl)cc3F)nc2c(=O)n1C[C@H]1CCCN(C(C)C)C1	AUC [3]: 695 ng·h/mL; AUC [4]: 736 ng·h/mL; half-life [5]: 4.71 h; clearance [6]: 24 mL/min/kg; Vd [7]: 6.64 L/kg; bioavailability [8]: 35%
0.6	102	Cc1nc2ncc(Oc3ccc(Cl)cc3F)nc2c(=O)n1C[C@H]1CCCN(C(C)C)C1	–
6.7	357	Cc1nc2ncc(Oc3ccc(F)cc3)cc2c(=O)n1C[C@H]1CCCN(C(C)C)C1	–
–	–	Cc1nc2cnc(Oc3cccc4cccnc34)cc2c(=O)n1C[C@H]1CCCN(C(C)C)C1	IC50 [9]: 25100 nM; pIC50 [9]: 4.6
0.26	5.7	Cc1nc2ncc(Oc3ccc4ncsc4c3)nc2c(=O)n1C[C@H]1CCCN(C(C)C)C1	–
1.5	16.5	Cc1nc2ncc(Oc3ccc4c(c3)OCO4)nc2c(=O)n1C[C@H]1CCCN(C(C)C)C1	–
0.1	29.2	Cc1nc2cnc(Oc3ccc4ncsc4c3)cc2c(=O)n1C[C@H]1CCCN(C(C)C)C1	IC50 [9]: 2400 nM; pIC50 [9]: 5.62
0.4	37.7	Cc1nc2ccc(Oc3ccc(-c4ccccc4)cc3)nc2c(=O)n1C[C@H]1CCCN(C(C)C)C1	–
0.16	26	Cc1nc2ncc(Oc3ccc(Br)cc3F)cc2c(=O)n1C[C@H]1CCCN(C(C)C)C1	IC50 [9]: 1300 nM
3.1	587	Cc1nc2ncc(Oc3ccc(F)cc3)nc2c(=O)n1C[C@H]1CCCN(C(C)C)C1	AUC [3]: 1170 ng·h/mL; AUC [4]: 1170 ng·h/mL; half-life [5]: 3.01 h; clearance [6]: 13 mL/min/kg; Vd [7]: 2.87 L/kg; bioavailability [8]: 33%
2.6	131	Cc1nc2ccc(Oc3ccc(F)c4cccnc34)nc2c(=O)n1C[C@H]1CCCN(C(C)C)C1	IC50 [9]: 130 nM
0.9	19.2	Cc1nc2ccc(Oc3ccc4c(c3)OCO4)nc2c(=O)n1C[C@H]1CCCN(C(C)C)C1	–
2	185	Cc1nc2ccc(Oc3ccc(F)cc3)nc2c(=O)n1C[C@H]1CCCN(C(C)C)C1	AUC [3]: 523 ng·h/mL; AUC [4]: 941 ng·h/mL; half-life [5]: 7.16 h; clearance [6]: 32 mL/min/kg; Vd [7]: 11.9 L/kg; bioavailability [8]: 60%
–	188	Nc1nc(N)c(-c2ccc(NC(=O)C3CC3)cc2)c(COCc2ccccc2)n1	–
0.01	2.7	Cc1nc2ccc(Oc3ccc4ncsc4c3)nc2c(=O)n1C[C@H]1CCCN(C(C)C)C1	–
0.05	1.17	Cc1nc2ncc(Oc3ccc(Br)cc3F)nc2c(=O)n1C[C@H]1CCCN(C(C)C)C1	–
–	5.6	COc1ccc(Cn2c(CCc3c[nH]c4ccccc34)nnc2[C@@H](Cc2c[nH]c3ccccc23)NC(=O)[C@@H]2CCCN2)c(OC)c1	–
5	51.8	Cc1nc2ncc(Oc3ccc4c(c3)ncn4C)nc2c(=O)n1C[C@H]1CCCN(C(C)C)C1	–
0.27	80	Cc1nc2ncc(Oc3ccc(-c4ccccc4)cc3)nc2c(=O)n1C[C@H]1CCCN(C(C)C)C1	–
0.3	86.5	Cc1nc2cnc(Oc3ccc4c(c3)OCO4)cc2c(=O)n1C[C@H]1CCCN(C(C)C)C1	–
0.01	2.3	Cc1nc2ccc(Oc3ccc(Br)cc3F)nc2c(=O)n1C[C@H]1CCCN(C(C)C)C1	–
6.6	1440	Cc1nc2cnc(Oc3ccc(F)c4cccnc34)cc2c(=O)n1C[C@H]1CCCN(C(C)C)C1	IC50 [9]: 9400 nM
3.4	399	Cc1nc2cnc(Oc3ccc(F)cc3)cc2c(=O)n1C[C@H]1CCCN(C(C)C)C1	–
0.2	146	Cc1nc2cnc(Oc3ccc(Cl)cc3F)cc2c(=O)n1C[C@H]1CCCN(C(C)C)C1	IC50 [9]: 130 nM; pIC50 [9]: 6.89; selectivity ratio [10]: 10
3.1	118	COc1ccc2cccc(Oc3ccc4nc(C)n(C[C@H]5CCCN(C(C)C)C5)c(=O)c4n3)c2n1	–
1	141	Cc1nc2ccc(Oc3ccc(F)cc3)cc2c(=O)n1C[C@H]1CCCN(C(C)C)C1	inhibition [11]: > 50%; inhibition [12]: > 50%; inhibition [13]: > 50%
1.9	142	Cc1nc2ncc(Oc3ccc(F)c4cccnc34)nc2c(=O)n1C[C@H]1CCCN(C(C)C)C1	IC50 [9]: > 33000 nM
0.5	137	Cc1nc2cnc(Oc3ccc4c(c3)ncn4C)cc2c(=O)n1C[C@H]1CCCN(C(C)C)C1	–
